# Calls of active or inactive are those of the source. No cut-off for these calls is given here.
# Key:
# Format in all cases: functional
# Staphylococcus aureus [1] = test: Upregulation of peptidase M23 protein expression in Staphylococcus aureus assessed as log2 of fold change in protein level measured after 2 hrs by LC-MS/MS analysis relative to control
# Procedure, shortened: (§1)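 S. aureus ATCC 25923 at OD600 0.6 exposed to compound or DMSO control for 2 h at 37°C, normalized to OD600 1.1 and PBS-washed. Cells were pressure-cycling lysed in 100 mM ammonium bicarbonate, and 50 μg protein was acetone-precipitated, reduced and alkylated, then Trypsin/Lys-C digested and C18-desalted. About 1 μg peptides went to LC-MS/MS. Label-free quantitation kept proteins present in all 3 samples, filtered at p <0.05.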
# Staphylococcus aureus [2] = test: Downregulation of EssB protein expression in Staphylococcus aureus assessed as log2 of fold change in protein level measured after 2 hrs by LC-MS/MS analysis relative to control
# Procedure, shortened: (§2)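 S. aureus ATCC 25923 at OD600 0.6 was treated with compound or DMSO for 2 h at 37 °C, normalised to OD600 1.1, and washed in PBS. Cells were pressure-lysed in 100 mM ammonium bicarbonate, then acetone-precipitated, reduced with DTT, alkylated with iodoacetamide, and digested with trypsin/Lys-C. Peptides were desalted and run on LC-MS/MS. Label-free quantitation used proteins present in all 3 samples, filtered at p<0.05 against DMSO.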
# Streptococcus pyogenes [3] = test: Antibacterial activity against Streptococcus pyogenes MGAS 1882 assessed as inhibition of bacterial growth incubated for 18 to 20 hrs by broth microdilution method; settings: time 18-20 hrs
# Procedure, shortened: (§3)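 Broth microdilution with a 0.5 McFarland inoculum diluted in tryptic soy broth to about 5 × 10^5 CFU/mL. Serial compound dilutions incubated aerobically at 37° C for 18–20 hours. MIC read visually as the lowest concentration with no growth.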
# Streptococcus pyogenes [4] = test: Antibacterial activity against Streptococcus pyogenes MGAS 9882 assessed as inhibition of bacterial growth incubated for 18 to 20 hrs by broth microdilution method; settings: time 18-20 hrs; procedure, shortened: as §3
# Enterococcus faecalis = test: Antibacterial activity against vancomycin-resistant Enterococcus faecalis ATCC 51299 assessed as inhibition of bacterial growth incubated for 18 to 20 hrs by broth microdilution method; settings: time 18-20 hrs
# Procedure, shortened: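 Broth microdilution per CLSI. Enterococci were diluted to about 5×10^5 CFU/mL in TSB and incubated aerobically with serial dilutions of agent at 37 °C for 18–20 h. MIC was read visually as the lowest concentration with no visible growth.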
# Listeria monocytogenes = test: Antibacterial activity against Listeria monocytogenes ATCC 19111 assessed as inhibition of bacterial growth incubated for 18 to 20 hrs by broth microdilution method; settings: time 18-20 hrs; procedure, shortened: as §3
# Staphylococcus aureus [5] = test: Downregulation of CarB protein expression in Staphylococcus aureus assessed as log2 of fold change in protein level measured after 2 hrs by LC-MS/MS analysis relative to control; procedure, shortened: as §2
# Staphylococcus aureus [6] = test: Downregulation of Als protein expression in Staphylococcus aureus assessed as log2 of fold change in protein level measured after 2 hrs by LC-MS/MS analysis relative to control; procedure, shortened: as §2
# Staphylococcus aureus [7] = test: Upregulation of TraG protein expression in Staphylococcus aureus assessed as log2 of fold change in protein level measured after 2 hrs by LC-MS/MS analysis relative to control; procedure, shortened: as §1
# Staphylococcus aureus [8] = test: Upregulation of IsdI protein expression in Staphylococcus aureus assessed as log2 of fold change in protein level measured after 2 hrs by LC-MS/MS analysis relative to control; procedure, shortened: as §1
# Staphylococcus aureus [9] = test: Upregulation of MecA protein expression in Staphylococcus aureus assessed as log2 of fold change in protein level measured after 2 hrs by LC-MS/MS analysis relative to control; procedure, shortened: as §1
# Staphylococcus aureus [10] = test: Upregulation of zinc ABC transporter ATP-binding protein expression in Staphylococcus aureus measured after 2 hrs by LC-MS/MS analysis; procedure, shortened: as §1
# Staphylococcus aureus [11] = test: Upregulation of DUF4930 domain-containing protein expression in Staphylococcus aureus measured after 2 hrs by LC-MS/MS analysis; procedure, shortened: as §1
# Staphylococcus aureus [12] = test: Upregulation of glycine cleavage system protein H expression in Staphylococcus aureus measured after 2 hrs by LC-MS/MS analysis; procedure, shortened: as §1
# Staphylococcus aureus [13] = test: Upregulation of thiol reductase thioredoxin expression in Staphylococcus aureus measured after 2 hrs by LC-MS/MS analysis; procedure, shortened: as §1
# Staphylococcus aureus [14] = test: Upregulation of CHAP domain-containing protein expression in Staphylococcus aureus measured after 2 hrs by LC-MS/MS analysis; procedure, shortened: as §1
# Staphylococcus aureus [15] = test: Upregulation of acyl phosphatase expression in Staphylococcus aureus measured after 2 hrs by LC-MS/MS analysis; procedure, shortened: as §1
# Staphylococcus aureus [16] = test: Upregulation of heme uptake system protein IsdE expression in Staphylococcus aureus measured after 2 hrs by LC-MS/MS analysis; procedure, shortened: as §1
# Staphylococcus aureus [17] = test: Upregulation of siderophore biosynthesis protein SbnA expression in Staphylococcus aureus measured after 2 hrs by LC-MS/MS analysis; procedure, shortened: as §1
# Staphylococcus aureus [18] = test: Downregulation of DNA recombination protein RecF expression in Staphylococcus aureus measured after 2 hrs by LC-MS/MS analysis; procedure, shortened: as §2
# Staphylococcus aureus [19] = test: Downregulation of PTS mannose transporter subunit IIABC protein expression in Staphylococcus aureus measured after 2 hrs by LC-MS/MS analysis; procedure, shortened: as §2
# Staphylococcus aureus [20] = test: Downregulation of copper-translocating P-type ATPase protein expression in Staphylococcus aureus measured after 2 hrs by LC-MS/MS analysis; procedure, shortened: as §2
# Staphylococcus aureus [21] = test: Downregulation of DNA-binding response regulator protein expression in Staphylococcus aureus measured after 2 hrs by LC-MS/MS analysis; procedure, shortened: as §2
# Staphylococcus aureus [22] = test: Downregulation of nitrite reductase (NAD(P)H) small subunit protein expression in Staphylococcus aureus measured after 2 hrs by LC-MS/MS analysis; procedure, shortened: as §1
# Staphylococcus aureus [23] = test: Downregulation of glutamyl endopeptidase protein expression in Staphylococcus aureus measured after 2 hrs by LC-MS/MS analysis; procedure, shortened: as §2
# Staphylococcus aureus [24] = test: Downregulation of multifunctional 2,3-cyclic-nucleotide 2-phosphodiesterase/5-nucleotidase/3-nucleotidase protein expression in Staphylococcus aureus measured after 2 hrs by LC-MS/MS analysis; procedure, shortened: as §1
# Staphylococcus aureus [25] = test: Downregulation of holo-ACP synthase protein expression in Staphylococcus aureus measured after 2 hrs by LC-MS/MS analysis; procedure, shortened: as §2
# Staphylococcus aureus [26] = test: Downregulation of ortho-poxovirus protein expression in Staphylococcus aureus measured after 2 hrs by LC-MS/MS analysis; procedure, shortened: as §1
structure (smiles),measurement,setting,value
CC1CC(C)CN(S(=O)(=O)c2ccc(C(=O)Nc3nnc(-c4ccc(C(F)(F)F)cc4)o3)cc2)C1 (stereo not drawn),log2FC,Staphylococcus aureus [1],2
same,log2FC,Staphylococcus aureus [2],-3.3
same,MIC,Streptococcus pyogenes [3],0.06 µg/mL
same,MIC,Streptococcus pyogenes [4],0.06 µg/mL
same,MIC,Enterococcus faecalis,0.25 µg/mL
same,MIC,Listeria monocytogenes,0.06 µg/mL
same,log2FC,Staphylococcus aureus [5],-2
same,log2FC,Staphylococcus aureus [6],-2.7
same,log2FC,Staphylococcus aureus [7],2
same,log2FC,Staphylococcus aureus [8],3.2
same,log2FC,Staphylococcus aureus [9],2
same,Activity,Staphylococcus aureus [10],Active
same,Activity,Staphylococcus aureus [11],Active
same,Activity,Staphylococcus aureus [12],Active
same,Activity,Staphylococcus aureus [13],Active
same,Activity,Staphylococcus aureus [14],Active
same,Activity,Staphylococcus aureus [15],Active
same,Activity,Staphylococcus aureus [16],Active
same,Activity,Staphylococcus aureus [17],Active
same,Activity,Staphylococcus aureus [18],Active
same,Activity,Staphylococcus aureus [19],Active
same,Activity,Staphylococcus aureus [20],Active
same,Activity,Staphylococcus aureus [21],Active
same,Activity,Staphylococcus aureus [22],Active
same,Activity,Staphylococcus aureus [23],Active
same,Activity,Staphylococcus aureus [24],Active
same,Activity,Staphylococcus aureus [25],Active
same,Activity,Staphylococcus aureus [26],Active

# — ChEMBL document CHEMBL5154895, “Mechanistic Studies and In Vivo Efficacy of an Oxadiazole-Containing Antibiotic” (J Med Chem, 2022)
